# Source: PubChem BioAssay
# Calls of active or inactive are those of the source.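 Rule for the calls, unless noted: active = visually confirmed hit in the image check and inhibition above 20%; inconclusive = visually confirmed hit but inhibition not above 20%; inactive = no visual hit in the image check.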
# Experiments:
# [1] = inhibitors of TNFa-induced NFkB p65 translocation, primary screen, imaging, HUVEC, MLSMR starter and 10KST1 sets (AID 438;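 active = inhibition above 20% together with a positive visual image hit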;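 note: compound added about 3h40 before a 20 min TNFalpha stimulation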;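 for inhibition: signal is the nuclear over cytoplasmic p65 intensity ratio per well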); conditions: HUVEC TNFa-induced p65 nuclear translocation; cell count: measured here: nuclei count (cytotoxicity indicator), at 2.08 µM; inhibition: at 2 µM, stronger effect = higher value, 0% TNFa-plus-vehicle, 100% no-TNFa wells
# [2] = inhibitors of mutant huntingtin aggregation, primary screen, imaging, exon1htt(103Q)mCFP cells, high-content imaging (AID 483;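 active = visual image review flags a hit and inhibition of aggregation exceeds 20%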;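 note: compound exposure lasted 3 days before fixation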;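 for nuclei count: percent of the per-plate median nuclei count of sample wells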); conditions: exon1htt(103Q)mCFP cell line, aggregate imaging, at 2 µM; inhibition of aggregation: stronger effect = higher value; nuclei count: measured here: cell count, toxicity
# [3] = inhibitors of E-selectin induction by TNFa, primary screen, imaging, HUVEC, immunofluorescence, MLSMR starter and 10KST1 sets (AID 487); conditions: HUVEC TNFalpha-induced E-selectin immunofluorescence imaging, at 2 µM; inhibition: stronger effect = higher value; nuclei count: measured here: cell number, toxicity;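 for inhibition: signal is fraction of cell area covered by stained E-selectin grains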;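 for nuclei count: 100% = median nuclei count of all wells on the same plate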
# [4] = biological target: Voltage-gated potassium channel subunit beta-2 (Rattus norvegicus) (UniProt P62483); assay: KvBeta enzyme negative modulators, primary screen, biochemical, NADPH fluorescence (AID 622;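 active = fluorescence slope higher than the sample average by over 3 SD, cut at about -0.22 in these data, passing the limit was not always enough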;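 note: slope of raw intensity against log time taken from 70 to 1610 s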); conditions: recombinant KvBeta, 4-cyanobenzaldehyde reduction, at 10 µM, stronger effect = higher value
# [5] = biological target: Voltage-gated potassium channel subunit beta-2 (Rattus norvegicus) (UniProt P62483); assay: KvBeta positive modulators, primary screen, biochemical, NADPH fluorescence (AID 623;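 active = NADPH fluorescence slope more negative than the mean of all samples by about 3 SD, 99.7% confidence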;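 note: fluorescence intensity change per second fitted from 20 to 320 s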); conditions: Recombinant KvBeta, NADPH fluorescence decrease slope, 10 min; at 10 µM; stronger effect = lower value
# [6] = biological target: Muscarinic acetylcholine receptor M4 (Homo sapiens) (UniProt P08173); assay: compounds altering M4/GIRK thallium flux, either direction, primary screen, M4 allosteric agonist project, cell-based, HEK293 M4/GIRK, BTC-AM (AID 625;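 active = fluorescence slope after compound addition differing from the mean of all tested samples at 99.7% confidence, mostly higher but some lower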;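 note: thallium influx through GIRK channels coupled to M4 in HEK293 cells with BTC-AM dye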); conditions: at 10 µM, actives lie on both sides
# How it was run: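 System: HEK293 cells with M4 receptor and GIRK channels | Incubation: Cells overnight at 37 °C, BTC-AM loading 1 h, reads 2 min total | Technique: Kinetic BTC-AM fluorescence sampled at 1 Hz, 10 s pre-addition baseline | Measure: Post-addition slope, 15–24 s, of baseline-normalized fluorescence | Control set: Carbachol positive, DMSO negative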
# [7] = inhibitors of Sendai virus-induced IRF3 signaling, primary screen, TLR/RLR signaling modifier project, cell-based, Sendai virus stimulus, luciferase, 10K MLSCN set (AID 602276;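 active = inhibition at or above 50% at 10 µM; inactive = inhibition below 50%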;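 note: firefly luciferase from ISG56 promoter only with Renilla not read in this screen; 0% = Sendai virus plus DMSO and 100% = medium plus DMSO without virus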); conditions: HEK293 RL24 IRF3 luciferase reporter, at 10 µM, stronger effect = higher value
# [8] = inhibitors of poly I:C-induced TLR3 signaling, primary screen, cell-based, poly I:C stimulus, luciferase, 10K MLSCN set (AID 602277;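 active = inhibition of the reporter signal at or above 50%; inactive = inhibition below 50%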); conditions: HEK293-TLR3 RL24 IRF3 luciferase reporter, at 10 µM, stronger effect = higher value
# Sequence of Voltage-gated potassium channel subunit beta-2 (Rattus norvegicus) (P62483 whole entry, looked up): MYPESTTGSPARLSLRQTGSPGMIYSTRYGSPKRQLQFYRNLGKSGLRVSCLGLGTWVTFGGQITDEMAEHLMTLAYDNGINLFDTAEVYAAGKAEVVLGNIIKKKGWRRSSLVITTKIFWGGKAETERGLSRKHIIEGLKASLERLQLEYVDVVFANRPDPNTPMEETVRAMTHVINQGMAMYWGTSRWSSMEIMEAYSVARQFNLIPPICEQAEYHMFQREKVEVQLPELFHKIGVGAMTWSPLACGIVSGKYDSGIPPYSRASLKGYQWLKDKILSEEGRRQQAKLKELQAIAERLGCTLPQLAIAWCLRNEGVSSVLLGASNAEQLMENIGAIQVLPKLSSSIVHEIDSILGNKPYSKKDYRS
# Sequence of Muscarinic acetylcholine receptor M4 (Homo sapiens) (P08173 whole entry, looked up): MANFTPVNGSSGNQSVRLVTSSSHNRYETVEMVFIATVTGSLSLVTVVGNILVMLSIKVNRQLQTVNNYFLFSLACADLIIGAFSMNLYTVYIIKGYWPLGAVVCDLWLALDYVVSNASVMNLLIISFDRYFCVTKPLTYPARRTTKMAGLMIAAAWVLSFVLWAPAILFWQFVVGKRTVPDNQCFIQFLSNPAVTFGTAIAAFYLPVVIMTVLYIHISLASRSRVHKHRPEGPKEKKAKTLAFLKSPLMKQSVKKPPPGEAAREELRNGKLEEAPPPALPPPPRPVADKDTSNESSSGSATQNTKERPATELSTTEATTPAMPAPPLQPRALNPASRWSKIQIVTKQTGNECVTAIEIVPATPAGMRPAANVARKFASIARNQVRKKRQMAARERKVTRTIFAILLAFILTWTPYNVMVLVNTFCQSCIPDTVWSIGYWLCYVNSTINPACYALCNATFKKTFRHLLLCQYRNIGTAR
Structure (SMILES),cell count [1],inhibition [1],inhibition of aggregation [2],nuclei count [2],inhibition [3],nuclei count [3],fluorescence slope [4],NADPH fluorescence slope [5],fluorescence slope [6],inhibition [7],inhibition [8]
CCn1c(Cc2ccccc2)nnc1SCC(=O)Nc1nc2ccccc2s1,741,-0.5% (inactive),-25.5% (inactive),115%,-24.9% (inactive),97.6%,-0.469 (inactive),-4.8e-05 (inactive),0.00499 (inactive),18.4% (inactive),17.4% (inactive)
Cc1nc(NC2=NCN(CCc3ccccc3)CN2)nc2c(C)cccc12,428,46.4% (active),-2.2% (inactive),79.5%,-18.7% (inactive),104%,-0.457 (inactive),-1.3e-05 (inactive),0.0048 (inactive),27.7% (inactive),28.3% (inactive)
C/C(N)=C(/C#N)C(=O)COC(=O)COc1ccc(Cl)cc1,500,4.3% (inactive),11.4% (inactive),97.4%,-5.5% (inactive),105%,-0.414 (inactive),9.1e-05 (inactive),0.00641 (inactive),18.1% (inactive),23.1% (inactive)
Cc1nc2ccccn2c1P(=O)(N1CCCCC1)N1CCCCC1,666,-11.7% (inactive),-0.1% (inactive),77%,-64.2% (inactive),108%,-0.526 (inactive),-1.7e-06 (inactive),0.00464 (inactive),20.1% (inactive),20.6% (inactive)
CC(=O)NCCn1ccc2ccccc21,272,14.1% (inactive),17.6% (inactive),93%,-55.1% (inactive),99.6%,-0.518 (inactive),0.000103 (inactive),0.00841 (inactive),16.6% (inactive),20.7% (inactive)
CCn1cc(C(=O)OCC(=O)OC2CC(C)CCC2C(C)C)c(=O)c2ccc(C)nc21 (configuration not stated),519,-21.2% (inactive),2.5% (inactive),92.5%,26.8% (inactive),104%,-0.416 (inactive),-0.000351 (inactive),0.00567 (inactive),18.5% (inactive),5.31% (inactive)
CCOC(=O)c1c(C)oc2ccc(O)c(CN3CCCCC3)c12,376,-0.9% (inactive),-42.7% (inactive),102%,-90.5% (inactive),81.7%,-0.383 (inactive),2.5e-05 (inactive),0.00399 (inactive),17.3% (inactive),31.7% (inactive)
